# Where two headings read alike, the source gives them in different places.
# Tests used:
# [1] = patients with advanced cancer, cited from earlier work; for AUCτ: mean
# [2] = Pharmacokinetics of RAD001 in blood, Phase I once-daily oral dosing; assay type: in vivo, Japanese patients; conditions: for CL/F / AUC / Cmax: mean ± SD; for AUC / Cmax / Tmax: human, whole blood, oral; for AUC: AUCτ, 0 to 24 h
# Outline: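 Adults aged ≥20 years, Japanese, with refractory advanced tumours; strong CYP3A4 inhibitors or inducers excluded. Oral dosing once daily at 2.5, 5 or 10 mg in continuous 28-day cycles. Per cohort: Cmax, tmax, AUC 0–24 h and CL/F. Descriptive statistics, means ± SD.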
# [3] = 2.5 mg/day, Day 1, 2.5 mg/day (n = 3)
# [4] = 2.5 mg/day, Day 15, 2.5 mg/day (n = 3)
# [5] = 5 mg/day, Day 1, 5 mg/day (n = 3)
# [6] = 5 mg/day, Day 15, 5 mg/day (n = 3)
# [7] = 10 mg/day, Day 1, 10 mg/day (n = 3)
structure (smiles),measurement,setting,value
"CO[C@H]1C[C@@H]2CC[C@@H](C)[C@@](O)(O2)C(=O)C(=O)N2CCCC[C@H]2C(=O)O[C@H]([C@H](C)C[C@@H]2CC[C@@H](OCCO)[C@H](OC)C2)CC(=O)[C@H](C)/C=C(\C)[C@@H](O)[C@@H](OC)C(=O)[C@H](C)C[C@H](C)/C=C/C=C/C=C/1C [RAD001, everolimus]",Cmax,"[1]; daily dose 5 mg, mean ± SD",32 ± 9 ng/mL
same,AUCτ,[1]; daily dose 5 mg,238 ± 77 ng·h/mL
same,AUCτ,[1]; daily dose 10 mg,514 ± 231 ng·h/mL
same,CL/F,"[2]; Day 15, 2.5 mg/day (n = 3)",19.1 ± 3.26 L/h
same,CL/F,"[2]; Day 15, 5 mg/day (n = 3)",9.94 ± 3.21 L/h
same,CL/F,"[2]; Day 15, 10 mg/day (n = 3)",14.3 ± 2.23 L/h
same,Time at which Cmax was apparent,[2]; after administration of a single oral dose,2 h
same,Time to Cmax,[2]; after oral administration,1 to 2 h
same,Increase of Cmax and AUCτ with dose,"[2]; day 1, 2.5 to 10 mg",almost dose-proportionally
same,Exposure (AUCτ) after multiple dosing (day 15) relative to single dose (day 1),[2]; days 1 and 15,about twice
same,AUC,[2]; [3],85.2 ± 18.7 ng·h/mL
same,AUC,[2]; [4],134 ± 24.1 ng·h/mL
same,Cmax,[2]; [3],15.1 ± 2.48 ng/mL
same,Cmax,[2]; [4],16.8 ± 1.33 ng/mL
same,Tmax,"[2]; 2.5 mg/day, tmax Median, Day 1, 2.5 mg/day (n = 3)",1.98 h
same,Tmax,"[2]; 2.5 mg/day, tmax Range, Day 1, 2.5 mg/day (n = 3)",0.98 to 2 h
same,Tmax,"[2]; 2.5 mg/day, tmax Range, Day 15, 2.5 mg/day (n = 3)",1 to 1.98 h
same,AUC,[2]; [5],211 ± 50 ng·h/mL
same,AUC,[2]; [6],543 ± 189 ng·h/mL
same,Cmax,[2]; [5],31.5 ± 3.4 ng/mL
same,Cmax,[2]; [6],57.6 ± 17.6 ng/mL
same,Tmax,"[2]; 5 mg/day, tmax Median, Day 15, 5 mg/day (n = 3)",1.98 h
same,Tmax,"[2]; 5 mg/day, tmax Range, Day 1, 5 mg/day (n = 3)",1 to 1.95 h
same,Tmax,"[2]; 5 mg/day, tmax Range, Day 15, 5 mg/day (n = 3)",1.93 to 1.98 h
same,AUC,[2]; [7],401 ± 51.6 ng·h/mL
same,Cmax,[2]; [7],49.4 ± 14.8 ng/mL
same,Cmax,"[2]; 10 mg/day, Day 15, 10 mg/day (n = 3)",65.9 ± 1.4 ng/mL
same,Tmax,"[2]; 10 mg/day, tmax Median, Day 1, 10 mg/day (n = 3)",2 h
same,Tmax,"[2]; 10 mg/day, tmax Median, Day 15, 10 mg/day (n = 3)",2.02 h
same,Tmax,"[2]; 10 mg/day, tmax Range, Day 1, 10 mg/day (n = 3)",1.92 to 2 h
same,Tmax,"[2]; 10 mg/day, tmax Range, Day 15, 10 mg/day (n = 3)",2 to 2.2 h
same,Time to steady state (Cmin),[2]; repeated once-daily oral dosing,~8 days
